Active and inactive are the calls of the source.
What was measured:
Format in all cases: functional, organism-based
[1] = system: Candida albicans; assay: Antifungal activity against Candida albicans ATCC MYA-2876 at 100 ug/ml after 48 hrs by micro broth dilution method
In short: (§1)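 Broth microdilution in RPMI-1640 (NaHCO3, MOPS, pH 7.0). Compounds are dissolved in DMSO and serially diluted 2-fold to eight concentrations, with stocks of […]. Fungal inocula are 2 × 10³ cfu/mL. Plates are incubated 48 h at 28 °C. The MIC is the lowest concentration with no turbidity, and the highest concentration tested is 100 μg/mL.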

[2] = system: Candida parapsilosis; assay: Antifungal activity against Candida parapsilosis ATCC 22019 at 100 ug/ml after 48 hrs by micro broth dilution method; in short: as §1
[3] = system: Aspergillus fumigatus; assay: Antifungal activity against Aspergillus fumigatus CCTCC AF 93048 at 100 ug/ml after 48 hrs by micro broth dilution method; in short: as §1

Measured: Activity

COc1ccc(CCNC(=O)[C@@H]2CCC[C@H]2[C@@H]2C/C=C/C=C(/C#N)[C@H](O)[C@@H](C)C[C@H](C)C[C@H](C)C[C@H](C)[C@@H](O)CC(=O)O2)cc1
inactive: all assays above

COC(=O)[C@@H](Cc1ccccc1)NC(=O)[C@@H]1CCC[C@H]1[C@@H]1C/C=C/C=C(/C#N)[C@H](O)[C@@H](C)C[C@H](C)C[C@H](C)C[C@H](C)[C@@H](O)CC(=O)O1
inactive: all assays above

C[C@@H]1C[C@H](C)C[C@H](C)[C@@H](O)CC(=O)O[C@H]([C@@H]2CCC[C@H]2C(=O)N2CCNCC2)C/C=C/C=C(/C#N)[C@H](O)[C@@H](C)C1
inactive: all assays above

C[C@@H]1C[C@H](C)C[C@H](C)[C@@H](O)CC(=O)O[C@H]([C@@H]2CCC[C@H]2C(=O)N2CCN(Cc3ccccc3)CC2)C/C=C/C=C(/C#N)[C@H](O)[C@@H](C)C1
inactive: all assays above

C[C@@H]1C[C@H](C)C[C@H](C)[C@@H](O)CC(=O)O[C@H]([C@@H]2CCC[C@H]2C(=O)N2CCOCC2)C/C=C/C=C(/C#N)[C@H](O)[C@@H](C)C1
inactive: all assays above

C[C@@H]1C[C@H](C)C[C@H](C)[C@@H](O)CC(=O)O[C@H]([C@@H]2CCC[C@H]2C(=O)OCCN2CCN(C(=O)c3ccccc3)CC2)C/C=C/C=C(/C#N)[C@H](O)[C@@H](C)C1
inactive: all assays above

C[C@@H]1C[C@H](C)C[C@H](C)[C@@H](O)CC(=O)O[C@H]([C@@H]2CCC[C@H]2C(=O)NCCc2ccccn2)C/C=C/C=C(/C#N)[C@H](O)[C@@H](C)C1
inactive: all assays above

CC(=O)CN1CCN(CCOC(=O)[C@@H]2CCC[C@H]2[C@@H]2C/C=C/C=C(/C#N)[C@H](O)[C@@H](C)C[C@H](C)C[C@H](C)C[C@H](C)[C@@H](O)CC(=O)O2)CC1
inactive: all assays above

CCC(=O)NNC(=O)[C@@H]1CCC[C@H]1[C@@H]1C/C=C/C=C(/C#N)[C@H](O)[C@@H](C)C[C@H](C)C[C@H](C)C[C@H](C)[C@@H](O)CC(=O)O1
inactive: all assays above

C[C@@H]1C[C@H](C)C[C@H](C)[C@@H](O)CC(=O)O[C@H]([C@@H]2CCC[C@H]2C(=O)OCCN2CCN(Cc3ccc(F)cc3F)CC2)C/C=C/C=C(/C#N)[C@H](O)[C@@H](C)C1
inactive: all assays above

C[C@@H]1C[C@H](C)C[C@H](C)[C@@H](O)CC(=O)O[C@H]([C@@H]2CCC[C@H]2C(=O)OCCN2CCN(Cc3ccc(F)cc3)CC2)C/C=C/C=C(/C#N)[C@H](O)[C@@H](C)C1
inactive: all assays above

C[C@@H]1C[C@H](C)C[C@H](C)[C@@H](O)CC(=O)O[C@H]([C@@H]2CCC[C@H]2C(=O)OCc2ccccn2)C/C=C/C=C(/C#N)[C@H](O)[C@@H](C)C1
inactive: all assays above

C[C@@H]1C[C@H](C)C[C@H](C)[C@@H](O)CC(=O)O[C@H]([C@@H]2CCC[C@H]2C(=O)OCCN2CCN(Cc3ccc(Cl)cc3)CC2)C/C=C/C=C(/C#N)[C@H](O)[C@@H](C)C1
inactive: all assays above

C[C@@H]1C[C@H](C)C[C@H](C)[C@@H](O)CC(=O)O[C@H]([C@@H]2CCC[C@H]2C(=O)NCc2ccccc2)C/C=C/C=C(/C#N)[C@H](O)[C@@H](C)C1
inactive: all assays above

C[C@@H]1C[C@H](C)C[C@H](C)[C@@H](O)CC(=O)O[C@H]([C@@H]2CCC[C@H]2C(=O)OCC2CC2)C/C=C/C=C(/C#N)[C@H](O)[C@@H](C)C1
inactive: all assays above

COC(=O)[C@@H](Cc1cnc[nH]1)NC(=O)[C@@H]1CCC[C@H]1[C@@H]1C/C=C/C=C(/C#N)[C@H](O)[C@@H](C)C[C@H](C)C[C@H](C)C[C@H](C)[C@@H](O)CC(=O)O1
inactive: all assays above

C[C@@H]1C[C@H](C)C[C@H](C)[C@@H](O)CC(=O)O[C@H]([C@@H]2CCC[C@H]2C(=O)OCCc2ccccc2)C/C=C/C=C(/C#N)[C@H](O)[C@@H](C)C1
inactive: all assays above

C[C@@H]1C[C@H](C)C[C@H](C)[C@@H](O)CC(=O)O[C@H]([C@@H]2CCC[C@H]2C(=O)OCCN2CCN(Cc3ccc([N+](=O)[O-])cc3)CC2)C/C=C/C=C(/C#N)[C@H](O)[C@@H](C)C1
inactive: all assays above

C[C@@H]1C[C@H](C)C[C@H](C)[C@@H](O)CC(=O)O[C@H]([C@@H]2CCC[C@H]2C(=O)OCCN2CCNCC2)C/C=C/C=C(/C#N)[C@H](O)[C@@H](C)C1
inactive: all assays above

C[C@@H]1C[C@H](C)C[C@H](C)[C@@H](O)CC(=O)O[C@H]([C@@H]2CCC[C@H]2C(=O)OCCN2CCN(C(=O)OCc3ccccc3)CC2)C/C=C/C=C(/C#N)[C@H](O)[C@@H](C)C1
inactive: all assays above

C[C@@H]1C[C@H](C)C[C@H](C)[C@@H](O)CC(=O)O[C@H]([C@@H]2CCC[C@H]2C(=O)OCCN2CCN(Cc3ccc4ccccc4c3)CC2)C/C=C/C=C(/C#N)[C@H](O)[C@@H](C)C1
inactive: all assays above

Cc1ccc(CN2CCN(CCOC(=O)[C@@H]3CCC[C@H]3[C@@H]3C/C=C/C=C(/C#N)[C@H](O)[C@@H](C)C[C@H](C)C[C@H](C)C[C@H](C)[C@@H](O)CC(=O)O3)CC2)cc1
inactive: all assays above

C[C@@H]1C[C@H](C)C[C@H](C)[C@@H](O)CC(=O)O[C@H]([C@@H]2CCC[C@H]2C(=O)OCCN2CCN(Cc3ccccc3)CC2)C/C=C/C=C(/C#N)[C@H](O)[C@@H](C)C1
inactive: all assays above

CCCCCN(CCCC)C(=O)[C@@H]1CCC[C@H]1[C@@H]1C/C=C/C=C(/C#N)[C@H](O)[C@@H](C)C[C@H](C)C[C@H](C)C[C@H](C)[C@@H](O)CC(=O)O1
inactive: all assays above

COc1ccc(N2CCN(C(=O)[C@@H]3CCC[C@H]3[C@@H]3C/C=C/C=C(/C#N)[C@H](O)[C@@H](C)C[C@H](C)C[C@H](C)C[C@H](C)[C@@H](O)CC(=O)O3)CC2)cc1
inactive: all assays above

CC(=O)N1CCN(CCOC(=O)[C@@H]2CCC[C@H]2[C@@H]2C/C=C/C=C(/C#N)[C@H](O)[C@@H](C)C[C@H](C)C[C@H](C)C[C@H](C)[C@@H](O)CC(=O)O2)CC1
inactive: all assays above

C[C@@H]1C[C@H](C)C[C@H](C)[C@@H](O)CC(=O)O[C@H]([C@@H]2CCC[C@H]2C(=O)N2CCCC2)C/C=C/C=C(/C#N)[C@H](O)[C@@H](C)C1
inactive: all assays above

COC(=O)[C@@H](CCSC)NC(=O)[C@@H]1CCC[C@H]1[C@@H]1C/C=C/C=C(/C#N)[C@H](O)[C@@H](C)C[C@H](C)C[C@H](C)C[C@H](C)[C@@H](O)CC(=O)O1
inactive: all assays above

C[C@@H]1C[C@H](C)C[C@H](C)[C@@H](O)CC(=O)O[C@H]([C@@H]2CCC[C@H]2C(=O)N2CCN(CCO)CC2)C/C=C/C=C(/C#N)[C@H](O)[C@@H](C)C1
inactive: all assays above

COc1ccc2[nH]cc(CCNC(=O)[C@@H]3CCC[C@H]3[C@@H]3C/C=C/C=C(/C#N)[C@H](O)[C@@H](C)C[C@H](C)C[C@H](C)C[C@H](C)[C@@H](O)CC(=O)O3)c2c1
inactive: all assays above

C[C@@H]1C[C@H](C)C[C@H](C)[C@@H](O)CC(=O)O[C@H]([C@@H]2CCC[C@H]2C(=O)OCCN2CCN(Cc3ccc(Br)cc3)CC2)C/C=C/C=C(/C#N)[C@H](O)[C@@H](C)C1
inactive: all assays above

C[C@@H]1C[C@H](C)C[C@H](C)[C@@H](O)CC(=O)O[C@H]([C@@H]2CCC[C@H]2C(=O)OCCN2CCN(C(=O)OC(C)(C)C)CC2)C/C=C/C=C(/C#N)[C@H](O)[C@@H](C)C1
inactive: all assays above

C[C@@H]1C[C@H](C)C[C@H](C)[C@@H](O)CC(=O)O[C@H]([C@@H]2CCC[C@H]2C(=O)N2CCCCC2)C/C=C/C=C(/C#N)[C@H](O)[C@@H](C)C1
inactive: all assays above

C[C@@H]1C[C@H](C)C[C@H](C)[C@@H](O)CC(=O)O[C@H]([C@@H]2CCC[C@H]2C(=O)N2CCN(C)CC2)C/C=C/C=C(/C#N)[C@H](O)[C@@H](C)C1
inactive: all assays above

From ChEMBL document CHEMBL4382218, “Design, synthesis and antifungal evaluation of borrelidin derivatives” (Bioorg Med Chem, 2018)
